From ChEMBL document CHEMBL2396631, “(+)-Altholactone exhibits broad spectrum immune modulating activity by inhibiting the activation of pro-inflammatory cytokines in RAW 264.7 cell lines” (Bioorg Med Chem, 2013)
pIC50: −log10 of the molar value. The source made the active and inactive calls. The calls are words filed in the database; no cut-off is given here.

How the values were obtained:
[1] = Inhibition of LPS-induced NF-kappaB activation in mouse RAW264.7 cells after 18 hrs by luciferase assay; format: cell-based; details: RAW264.7, 18 h
Outline: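 RAW264.7 cells stably carrying an NF-κB luciferase reporter plated at 5 × 10⁴ per well and allowed 24 h recovery. Then treated with compound plus LPS 100 ng/mL for 18 h. Lysates read after adding luciferase assay reagent. IC50 given as mean ± SE, n = 3.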

RAW264.7 [2] = assay: Cytotoxicity against mouse RAW264.7 cells after 18 hrs by MTT assay; format: cell-based; details: RAW264.7, 18 h
Outline: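 Murine macrophage RAW264.7 cells exposed to compound about 18 h, tested at 6.25–100 µM from DMSO stock. MTT added for 2 h, formazan dissolved in DMSO and read at 570 nm. IC50 given as mean ± SE, n = 3.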

LNCaP = assay: Cytotoxicity against human LNCAP cells up to 100 uM after 20 hrs by MTT assay; format: cell-based
Outline: (§1)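 Non-tumorigenic MCF-10A and tumorigenic MCF-7, MDA-MB-231, PC3 and LNCaP cells grown in 96-well plates in their own growth media. Treated with 6.25, 12.5, 25, 50 or 100 µM compound from DMSO stock for 20 h, then MTT added for 2 h. Formazan dissolved in DMSO and absorbance read at 570 nm.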

RAW264.7 [3] = assay: Antiinflammatory activity in mouse RAW264.7 cells assessed as reduction of LPS-induced MCP1 mRNA expression by quantitative real-time PCR analysis; format: functional, cell-based
Outline: (§2)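 Cells treated with compound (0.7–12.5 µM) plus LPS 100 ng/mL. Total RNA analysed by SYBR Green real-time qPCR, with each gene normalised to GAPDH. Mean ± SD of three independent experiments; one-way ANOVA, p < 0.05 taken as significant.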

RAW264.7 [4] = assay: Antiinflammatory activity in mouse RAW264.7 cells assessed as reduction of LPS-induced iNOS expression at 5 uM after 4 hrs by Western blot analysis; format: functional, cell-based
Outline: (§3)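 Near-confluent cells treated with rising compound concentrations (1.5–12.0 µM) plus LPS for 4 h at 37 °C. Lysed directly in SDS loading buffer, sonicated, heated, run on 4–15% gels, then transferred. Probed for phospho-IκBα, IκBα, iNOS and COX-2, with β-actin as the loading reference; HRP secondaries used.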

RAW264.7 [5] = assay: Antiinflammatory activity in mouse RAW264.7 cells assessed as reduction of LPS-induced iNOS mRNA expression by quantitative real-time PCR analysis; format: functional, cell-based; outline: as §2
RAW264.7 [6] = assay: Inhibition of LPS-induced NF-kappaB activation in mouse RAW264.7 cells assessed as reduction of IkappaBalpha phosphorylation at 1.5 to 12 uM after 4 hrs by Western blot analysis; format: cell-based; outline: as §3
RAW264.7 [7] = assay: Antiinflammatory activity in mouse RAW264.7 cells assessed as reduction of LPS-induced IL-6 mRNA expression by quantitative real-time PCR analysis; format: functional, cell-based; outline: as §2
MCF7 = assay: Cytotoxicity against human MCF7 cells up to 100 uM after 20 hrs by MTT assay; format: cell-based; details: mcf7, 20 h; outline: as §1
RAW264.7 [8] = assay: Antiinflammatory activity in mouse RAW264.7 cells assessed as reduction of LPS-induced IL-1beta mRNA expression by quantitative real-time PCR analysis; format: functional, cell-based; outline: as §2
RAW264.7 [9] = assay: Antiinflammatory activity in mouse RAW264.7 cells assessed as reduction of LPS-induced COX2 expression at 5 uM after 4 hrs by Western blot analysis; format: functional, cell-based; outline: as §3
PC-3 = assay: Cytotoxicity against human PC3 cells up to 100 uM after 20 hrs by MTT assay; format: cell-based; details: pc-3, 20 h; outline: as §1
RAW264.7 [10] = assay: Antiinflammatory activity in mouse RAW264.7 cells assessed as reduction of LPS-induced IFN-beta mRNA expression by quantitative real-time PCR analysis; format: functional, cell-based; outline: as §2
MDA-MB-231 = assay: Cytotoxicity against human MDA-MB-231 cells up to 100 uM after 20 hrs by MTT assay; format: cell-based; details: mda-mb-231, 20 h; outline: as §1
RAW264.7 [11] = assay: Antiinflammatory activity in mouse RAW264.7 cells assessed as reduction of LPS-induced COX2 mRNA expression by quantitative real-time PCR analysis; format: functional, cell-based; outline: as §2
RAW264.7 [12] = assay: Antiinflammatory activity in mouse RAW264.7 cells assessed as reduction of LPS-induced IP-10 mRNA expression by quantitative real-time PCR analysis; format: functional, cell-based; outline: as §2
MCF-10A = assay: Cytotoxicity against human MCF10A cells up to 100 uM after 20 hrs by MTT assay; format: cell-based; outline: as §1
RAW264.7 [13] = assay: Antiinflammatory activity in mouse RAW264.7 cells assessed as reduction of LPS-induced G-CSF mRNA expression by quantitative real-time PCR analysis; format: functional, cell-based; outline: as §2
RAW264.7 [14] = assay: Antiinflammatory activity in mouse RAW264.7 cells assessed as inhibition of LPS-induced nitric oxide production after 24 hrs by Griess assay; format: functional, cell-based; details: RAW264.7, 24 h
Outline: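 Cells plated in RPMI1640, 24 h at 37 °C; medium changed, then compound plus E. coli 055:B5 LPS added. Supernatant mixed with Griess reagent (sulfanilamide/naphthylethylenediamine in H3PO4), 30 min at room temperature in the dark. IC50 given as mean ± SE, n = 3.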

pIC50 [1]	pIC50 (RAW264.7 [3])	pIC50 (RAW264.7 [5])	pIC50 (RAW264.7 [7])	pIC50 (RAW264.7 [8])	pIC50 (RAW264.7 [10])	pIC50 (RAW264.7 [11])	pIC50 (RAW264.7 [12])	pIC50 (RAW264.7 [13])	pIC50 (RAW264.7 [14])	Structure (SMILES)	pIC50 (RAW264.7 [2])	Activity (LNCaP)	inhibition (RAW264.7 [4])	inhibition (RAW264.7 [6])	Activity (MCF7)	inhibition (RAW264.7 [9])	Activity (PC-3)	Activity (MDA-MB-231)	Activity (MCF-10A)
4.46	–	–	–	–	–	–	–	–	–	CC(=O)O[C@H]1[C@@H]2OC(=O)C=C[C@@H]2O[C@@H]1c1ccccc1 [(+)-3-O-ACETYLALTHOLACTONE]	4.44	–	–	–	–	–	–	–	–
5.17	5.40	5.70	6.05	5.52	6.10	5.52	5.30	5.40	6.10	O=C1C=C[C@@H]2O[C@H](c3ccccc3)[C@@H](O)[C@@H]2O1 [ALTHOLACTONE]	4.36	Non-toxic	Active	Active	Non-toxic	Active	Non-toxic	Non-toxic	Non-toxic
4.56	–	–	–	–	–	–	–	–	–	O=C1C=CC[C@H](/C=C/c2ccccc2)O1 [GONIOTHALAMIN]	4.47	–	–	–	–	–	–	–	–
